Experiments:
SW480 = test: Cytotoxicity against human SW480 cells by after 48 hrs by MTT assay; type: functional, cell-based; conditions: SW480, 48 h
How it was run: (§1)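 MTT assay; cell lines obtained from Shanghai Institute of Biological Sciences, CAS. Compounds in DMSO stock (10 g/L), diluted in medium just before use. Cells seeded at 8000/well; compound added 24 h later, in duplicate. After 48 h at 37 °C, 5% CO₂, MTT (5 mg/mL in PBS) added for 4 h. Formazan dissolved in DMSO; absorbance read at 570 nm. IC50 taken as the concentration giving 50% growth inhibition.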

A549 [1] = test: Cytotoxicity against human A549 cells by after 48 hrs by MTT assay; type: functional, cell-based; conditions: A549, 48 h; how it was run: as §1
SGC-7901 = test: Cytotoxicity against human SGC7901 cells by after 48 hrs by MTT assay; type: functional, cell-based; conditions: SGC-7901, 48 h; how it was run: as §1
HeLa = test: Cytotoxicity against human HeLa cells by after 48 hrs by MTT assay; type: functional, cell-based; how it was run: as §1
[2] = Cytotoxicity against human L02 cells by after 48 hrs by MTT assay; type: cell-based; conditions: L02, 48 h; how it was run: as §1
[3] = Cytotoxicity against human QGY7701 cells by after 48 hrs by MTT assay; type: functional, cell-based; conditions: QGY7701, 48 h; how it was run: as §1
MDA-MB-231 = test: Cytotoxicity against human MDA-MB-231 cells by after 48 hrs by MTT assay; type: functional, cell-based; conditions: MDA-MB-231, 48 h; how it was run: as §1
A549 [4] = test: Induction of apoptosis in human A549 cells assessed as necrotic cells at 2 uM after 48 hrs by annexinV/propidium iodide staining-based flow cytometric analysis (reference value: 3.72%); conditions: A549, 48 h
A549 [5] = test: Induction of apoptosis in human A549 cells assessed as late apoptotic cells at 1 uM after 48 hrs by annexinV/propidium iodide staining-based flow cytometric analysis (reference value: 0.16%); type: functional
A549 [6] = test: Induction of apoptosis in human A549 cells assessed as early apoptotic cells at 1 uM after 48 hrs by annexinV/propidium iodide staining-based flow cytometric analysis ( Rvb = 0.15%); type: functional
A549 [7] = test: Induction of apoptosis in human A549 cells assessed as viable cells at 1 uM after 48 hrs by annexinV/propidium iodide staining-based flow cytometric analysis ( Rvb = 95.96%); type: functional; conditions: A549, 48 h, read-out: Activity
A549 [8] = test: Induction of apoptosis in human A549 cells assessed as necrotic cells at 4 uM after 48 hrs by annexinV/propidium iodide staining-based flow cytometric analysis (reference value: 3.72%); conditions: A549, 48 h
A549 [9] = test: Induction of apoptosis in human A549 cells assessed as early apoptotic cells at 4 uM after 48 hrs by annexinV/propidium iodide staining-based flow cytometric analysis ( Rvb = 0.15%); type: functional
A549 [10] = test: Induction of apoptosis in human A549 cells assessed as viable cells at 4 uM after 48 hrs by annexinV/propidium iodide staining-based flow cytometric analysis ( Rvb = 95.96%); type: functional; conditions: A549, 48 h, read-out: Activity
A549 [11] = test: Induction of apoptosis in human A549 cells assessed as necrotic cells at 8 uM after 48 hrs by annexinV/propidium iodide staining-based flow cytometric analysis (reference value: 3.72%); conditions: A549, 48 h
A549 [12] = test: Induction of apoptosis in human A549 cells assessed as early apoptotic cells at 8 uM after 48 hrs by annexinV/propidium iodide staining-based flow cytometric analysis ( Rvb = 0.15%); type: functional
A549 [13] = test: Induction of apoptosis in human A549 cells assessed as viable cells at 8 uM after 48 hrs by annexinV/propidium iodide staining-based flow cytometric analysis ( Rvb = 95.96%); type: functional; conditions: A549, 48 h, read-out: Activity
A549 [14] = test: Induction of apoptosis in human A549 cells assessed as late apoptotic cells at 4 uM after 48 hrs by annexinV/propidium iodide staining-based flow cytometric analysis (reference value: 0.16%); type: functional
A549 [15] = test: Induction of apoptosis in human A549 cells assessed as late apoptotic cells at 8 uM after 48 hrs by annexinV/propidium iodide staining-based flow cytometric analysis (reference value: 0.16%); type: functional
A549 [16] = test: Induction of apoptosis in human A549 cells assessed as early apoptotic cells at 2 uM after 48 hrs by annexinV/propidium iodide staining-based flow cytometric analysis ( Rvb = 0.15%); type: functional
A549 [17] = test: Induction of apoptosis in human A549 cells assessed as viable cells at 2 uM after 48 hrs by annexinV/propidium iodide staining-based flow cytometric analysis ( Rvb = 95.96%); type: functional; conditions: A549, 48 h, read-out: Activity
A549 [18] = test: Induction of apoptosis in human A549 cells assessed as late apoptotic cells at 2 uM after 48 hrs by annexinV/propidium iodide staining-based flow cytometric analysis (reference value: 0.16%); type: functional
A549 [19] = test: Induction of apoptosis in human A549 cells after 48 hrs by annexinV/propidium iodide staining-based flow cytometric analysis; type: functional, cell-based

Row | SMILES | IC50 (SW480) [µM] | IC50 (A549 [1]) [µM] | IC50 (SGC-7901) [µM] | IC50 (HeLa) [µM] | IC50 [2] [µM] | IC50 [3] [µM] | IC50 (MDA-MB-231) [µM] | further results
1 | O=c1ccoc2cc(OCc3cn(Cc4ccccc4Cl)nn3)ccc12 | 23.5 | > 100 | > 100 | > 100 | > 300 | 19.7 | – | –
2 | Cc1cccc(Cn2cc(COc3ccc4c(=O)ccoc4c3)nn2)c1 | 11.7 | 20.3 | > 100 | > 100 | > 300 | 22.4 | 16 | –
3 | O=c1ccoc2cc(OCc3cn(Cc4cccc(Cl)c4)nn3)ccc12 | 12.9 | 13.7 | > 100 | > 100 | > 300 | 28.4 | > 100 | –
4 | O=c1ccoc2cc(OCc3cn(Cc4ccccc4)nn3)ccc12 | 42.9 | > 100 | > 100 | > 100 | > 300 | > 100 | > 100 | –
5 | O=c1ccoc2cc(OCc3cn(Cc4ccc([N+](=O)[O-])cc4)nn3)ccc12 | 19.3 | > 100 | > 100 | 25.7 | > 300 | > 100 | – | –
6 | O=c1ccoc2cc(OCc3cn(Cc4ccc(Cl)cc4)nn3)ccc12 | > 100 | > 100 | > 100 | 37.6 | > 300 | 41.7 | > 100 | –
7 | O=c1[nH]cc(F)c(=O)[nH]1 [FLUOROURACIL] | – | – | 6.04 | – | 46.6 | – | – | –
8 | O=c1ccoc2cc(OCc3cn(Cc4cccc(Br)c4)nn3)ccc12 | > 100 | > 100 | > 100 | > 100 | > 300 | 17.6 | > 100 | –
9 | C/C(=C\COc1ccc2ccc(=O)oc2c1)C1=CC(=O)C(C)(C)O1 [GEIPARVARIN] | 20.3 | 18 | 7.59 | 9.09 | > 300 | 17.7 | 9.88 | necrotic cells at 2 µM (A549 [4]): 4.26%; Activity (A549 [5]): 1.32%; Activity (A549 [6]): 6.19%; viability at 1 µM (A549 [7]): 90.7%; necrotic cells at 4 µM (A549 [8]): 5.13%; Activity (A549 [9]): 18.87%; viability at 4 µM (A549 [10]): 71.7%; necrotic cells at 8 µM (A549 [11]): 5.87%; Activity (A549 [12]): 25.25%; viability at 8 µM (A549 [13]): 65.3%; Activity (A549 [14]): 4.27%; Activity (A549 [15]): 3.56%; Activity (A549 [16]): 11.51%; viability at 2 µM (A549 [17]): 77%; Activity (A549 [18]): 5.25%
10 | O=c1ccoc2cc(OCc3cn(Cc4ccccc4F)nn3)ccc12 | 11.4 | 10.8 | > 100 | > 100 | > 300 | 36.9 | – | –
11 | N#Cc1cccc(Cn2cc(COc3ccc4c(=O)ccoc4c3)nn2)c1 | > 100 | 14.3 | > 100 | > 100 | > 300 | 24.4 | > 100 | –
12 | O=c1ccoc2cc(OCc3cn(Cc4ccc(Br)cc4)nn3)ccc12 | 37.5 | > 100 | > 100 | > 100 | > 300 | 96.4 | > 100 | –
13 | O=c1ccoc2cc(OCc3cn(Cc4ccc(Cl)cc4Cl)nn3)ccc12 | > 100 | 5.26 | > 100 | 80.6 | > 300 | 13.3 | > 100 | necrotic cells at 2 µM (A549 [4]): 2.42%; Activity (A549 [19]): Dose-dependent effect; Activity (A549 [5]): 2.31%; Activity (A549 [6]): 7.13%; viability at 1 µM (A549 [7]): 88.4%; necrotic cells at 4 µM (A549 [8]): 2.19%; Activity (A549 [9]): 28.45%; viability at 4 µM (A549 [10]): 65.8%; necrotic cells at 8 µM (A549 [11]): 1.64%; Activity (A549 [12]): 29.73%; viability at 8 µM (A549 [13]): 65.3%; Activity (A549 [14]): 3.55%; Activity (A549 [15]): 3.33%; Activity (A549 [16]): 17.62%; viability at 2 µM (A549 [17]): 76.4%; Activity (A549 [18]): 3.56%
14 | C#CCOc1ccc2c(=O)ccoc2c1 | > 100 | > 100 | > 100 | 64.7 | > 300 | 58.5 | > 100 | –
15 | O=c1ccoc2cc(OCc3cn(Cc4cccc(F)c4)nn3)ccc12 | > 100 | > 100 | > 100 | 7.55 | > 300 | > 100 | > 100 | –
16 | O=c1ccoc2cc(OCc3cn(Cc4cccc([N+](=O)[O-])c4)nn3)ccc12 | > 100 | 9.45 | > 100 | 17.3 | > 300 | 14.1 | > 100 | necrotic cells at 2 µM (A549 [4]): 5.68%; Activity (A549 [5]): 3%; Activity (A549 [6]): 8.07%; viability at 1 µM (A549 [7]): 86.7%; necrotic cells at 4 µM (A549 [8]): 5.44%; Activity (A549 [9]): 13.55%; viability at 4 µM (A549 [10]): 74.7%; necrotic cells at 8 µM (A549 [11]): 4.16%; Activity (A549 [12]): 21.54%; viability at 8 µM (A549 [13]): 70.6%; Activity (A549 [14]): 6.36%; Activity (A549 [15]): 5.68%; Activity (A549 [16]): 10.87%; viability at 2 µM (A549 [17]): 80.1%; Activity (A549 [18]): 3.39%
17 | Cc1ccccc1Cn1cc(COc2ccc3c(=O)ccoc3c2)nn1 | > 100 | > 100 | > 100 | 15.3 | > 300 | > 100 | > 100 | –
18 | CC(C)(C)c1ccc(Cn2cc(COc3ccc4c(=O)ccoc4c3)nn2)cc1 | 28.8 | > 100 | > 100 | 17.6 | > 300 | > 100 | > 100 | –
19 | N#Cc1ccc(Cn2cc(COc3ccc4c(=O)ccoc4c3)nn2)cc1 | > 100 | > 100 | > 100 | > 100 | > 300 | > 100 | > 100 | –
20 | O=c1ccoc2cc(OCc3cn(Cc4ccc(F)cc4)nn3)ccc12 | 11.2 | > 100 | > 100 | 12 | > 300 | 14.4 | > 100 | –
21 | Cc1ccc(Cn2cc(COc3ccc4c(=O)ccoc4c3)nn2)cc1 | 10.4 | 50.7 | > 100 | > 100 | > 300 | 68.5 | > 100 | –
22 | O=c1ccoc2cc(OCc3cn(Cc4ccccc4Br)nn3)ccc12 | > 100 | > 100 | > 100 | 14.5 | > 300 | > 100 | > 100 | –
23 | COc1ccc(Cn2cc(COc3ccc4c(=O)ccoc4c3)nn2)cc1 | 20.4 | 16.5 | > 100 | 14.4 | > 300 | 56.6 | > 100 | –

— ChEMBL document CHEMBL2034938, “Convenient synthesis of novel geiparvarin analogs with potential anti-cancer activity via click chemistry” (Eur J Med Chem, 2012)
